Source: PubChem
STAT1 act: increases IFN-gamma driven STAT1 reporter signal; activation (% of control), % at 5.5 µM; hit rate 2.6% among 200,000; NIH 3T3 STAT1-luciferase reporter, luminescence; 100% = IFN-gamma alone, no compound; AID 932;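 active = activation above the screen-wide mean activation plus 3 SD, cut at about 130% in these data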;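 also: raw ratio to IFN-gamma control signal so 100% means no change and 0% no light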
STAT3 activator: STAT3 signaling activation; activation (% of control), % at 5.6 µM; AID 871; U3A cells, IL-6 STAT3-luciferase reporter, luminescence; 100% = signal with IL-6 EC80 alone; hit rate 0.91% among 190,000;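 active = activation above the screen-wide mean of compound activation plus 3 SD, cut at about 130% in these data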;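 also: 0% = background luminescence of wells with medium and substrate only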
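Detection: reporter luminescence signal / Assay system: STAT1-lacking human U3A cells, STAT3 luciferase reporter / Incubation: compound pre-incubation 1 h before IL-6, then 6 h stimulation at 37 °C / Control set: IL-6-only high control / Read-out: % activation relative to IL-6 control / Probe or stimulus: Interleukin-6, 33 ng/mL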
STAT3 inh: STAT3 signaling inhibition; hit rate 0.89% among 190,000; inhibition, % at 5.5 µM; U3A cells, IL-6 STAT3-luciferase reporter, luminescence; host cell line lacks STAT1; AID 862;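 active = inhibition above the mean inhibition across all screened compounds plus 3 SD, cut at about 44% in these data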;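 also: 0% = DMSO only wells and 100% = 100 µM nifuroxazide control wells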
STAT1 blocker: STAT1 signaling inhibition | hit rate 0.35% among 200,000 | NIH 3T3 STAT1-luciferase reporter, IFN-gamma, luminescence | inhibition, % at 5.5 µM;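 active = inhibition above a set limit, the mean inhibition across all tested compounds plus 3 SD, cut at about 34% in these data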;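 also: 0% = IFN-gamma with DMSO and 100% = IFN-gamma with 300 µM nifuroxazide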
NF-kB neuron act: raises NF-kB expression in human neuronal cells | NF-kB reporter expression; hits give high values | fold change at 12.5 µM | hit rate 1.6% among 190,000 | AID 1239; in the data active = fold change above about 3.3
APP 5'UTR act: APP 5'UTR luciferase reporter activation. activation, % at 2 µM. hit rate 1% among 190,000. SH-SY5Y APP 5'UTR luciferase reporter, luminescence; zero percent = DMSO vehicle wells. AID 1276;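 active = activation above a set limit, based on mean plus 3 SD of controls, cut at about 140% in these data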
* = called active by the depositor; . = not tested or not shown. Hits are enriched below; roughly 4.9% of the tested compounds scored in any of these assays.

SMILES	STAT1 act	STAT3 activator	STAT3 inh	STAT1 blocker	NF-kB neuron act	APP 5'UTR act
CC(C)(C)S(=O)(=O)c1cnc2c(-c3ccc(Cl)cc3)cnn2c1N	107	100	8	-8	1.5	-7
Cc1nc2c3cnn(-c4ccc(C)c(C)c4)c3ncn2n1	148*	99	8	-53	4.3*	.
CC[n+]1c(/C=C2/C=C(C)CC(C)(C)C2)sc2ccc(OC)cc21	76	54	58*	26	0.95	0
Cc1nc(NC(=O)Nc2ccc(Cl)cc2)sc1C	143*	94	18	-48	1.9	101
COc1ccccc1N1CCN(/N=C/c2c(C)nn(-c3ccccc3)c2C)CC1	106	91	19	-3	1.4	-5
CCOC(=O)Cc1csc(NC(=O)/C=C/c2ccc(OC)cc2)n1	90	75	36	11	0.93	48
O=[N+]([O-])c1cc(Cl)cc(/C=N/Nc2nc3ccccc3s2)c1O	113	128	-29	-17	1	22
CN1CCN(c2ccccc2NC(=O)c2ccc(Br)o2)CC1	101	90	14	-9	0.99	-14
CCCC(=O)Nc1nc2ccc(OC)cc2s1	144*	94	8	-46	3.1	61
C#CCSc1nc(-c2cccs2)ccc1C#N	102	112	-12	-2	1	-9
CCOC(=O)c1ccc(-c2ccc(/C=C(\C#N)C(=O)NCC3CCCO3)o2)cc1 (configuration not stated)	104	135*	-38	-4	1	-9
Cc1sc2ncnc(Sc3nnnn3-c3ccccc3)c2c1C	95	94	9	6	3.9*	-5
Cc1cccc(OCCC(=O)Nc2c(C)n(C)n(-c3ccccc3)c2=O)c1	103	97	7	-3	1.1	3
Cc1cc(C(=O)N/N=C2\CC(=O)c3ccccc32)c(C)n1-c1ccccc1	137*	92	14	-43	1.1	108
CCOC(=O)c1cc(C(C)=O)c(=O)[nH]c1C	104	99	4	-5	1.1	222*
CSc1ccc(-c2nnn(Cc3ccccn3)n2)cc1	140*	112	-9	-43	2.9	69
CCOc1ccc2nc(NC(=O)c3cnccn3)sc2c1	138*	86	18	-42	3.3	38
CC(=O)c1sc(N/N=C2\CC3CC2C(C)C3(C)C)nc1C (configuration not stated)	131*	96	10	-37	1.9	57
O=C(COC(=O)c1ccc([N+](=O)[O-])s1)NCc1ccccc1	98	98	-3	2	1.1	16
CC(=O)n1nc(-c2ccccc2)nc1NCc1ccc(N(C)C)cc1	142*	105	-1	-49	2.7	60
Brc1ccc(C2=NC(Cc3ccccc3)CO2)cc1 (configuration not stated)	118	105	-9	-20	3.3*	62
NC(=O)c1cccnc1Nc1cccc(F)c1	113	109	-8	-15	1.3	0
CCN1/C(=C/C=C/c2oc3ccc(-c4ccccc4)cc3[n+]2CC)Oc2ccc(-c3ccccc3)cc21	44	56	54*	60*	0.29	-74
Cc1ccccc1-c1n[nH]c(=S)n1/N=C/c1c(C)nn(-c2ccccc2)c1C	102	96	8	-2	1.2	12
Cc1ccc(NC(=O)Nc2cc(C)on2)cc1	130*	92	14	-32	1.9	67
SMILES	STAT1 act	STAT3 activator	STAT3 inh	STAT1 blocker	NF-kB neuron act	APP 5'UTR act
COc1ccc(C2=Nn3c(nnc3-c3ccco3)SC2)cc1	105	87	19	-6	4.8*	-11
COC(=O)Nc1nc2ccc(Br)cc2s1	113	91	15	-14	1.4	48
CCSc1nnc(NC(=O)c2cc(C)nc3ccccc23)s1	101	105	-1	-1	0.78	-9
CC1Cc2ccccc2N1C(=O)CSc1ncc(-c2ccc(F)cc2)n1C (configuration not stated)	133*	97	2	-36	0.93	104
COc1ccc(/C=N/Nc2ccccn2)c(OC)c1OC	115	94	10	-17	1	36
Oc1c(Br)cc(Br)cc1/C=N/c1nc2c(s1)CCCC2	103	114	-12	-3	1.1	6
Cc1ccc(N(Cc2ccccc2F)S(C)(=O)=O)cc1C	102	106	-6	2	1.1	-14
Clc1ccc(-c2cn3cccnc3n2)cc1	133*	86	16	-35	2.3	16
N#CC1=C(N)N2C(=C(C#N)C13CCCC3)Nc1ccccc12	95	95	10	3	1.2	31
O=C(Cc1ncc(C(F)(F)F)cc1Cl)NCc1ccco1	97	99	2	3	1.4	26
N/C(=N\O)C1COc2ccccc2O1 (configuration not stated)	101	94	9	-1	1.2	-10
Cc1ccc(-n2nc(-c3ccc(N)cc3)cc2N)cc1	93	104	-5	8	1.6	24
Oc1c(/C=N/Nc2cccc3cccnc23)ccc2ccccc12	98	105	-5	2	1.8	87
COc1cc(O)sc1C=Nc1ccc(Cl)cc1	132*	119	-20	-35	2	34
Fc1ccc2nc(N3CCOCC3)sc2c1	138*	100	5	-45	1.7	27
c1ccn(-c2ccc(-c3ccn[nH]3)cc2)c1	143*	92	11	-47	2.7	87
N#Cc1c(C#N)c(-c2ccccc2)n(-c2ccc(C(=O)O)cc2)c1N	110	101	0	-10	1.2	17
O=C(/C=C\c1ccccc1OC(=O)c1ccccc1F)c1cc2ccccc2o1	96	118	-17	4	4.3*	87
O=C1c2ccccc2C(=O)N1CCCc1c[nH]c2ccccc12	112	89	16	-13	1.3	10
COc1ccc2cc(/C(C)=N/NC(=O)C3CC3)ccc2c1	147*	103	-2	-50	2.4	67
COc1cccc(C(=O)/C=C2\Sc3ccccc3N2C)c1	150*	96	9	-59	1	214*
Cc1ncc(C(=O)O)c(C(=O)O)c1N	.	.	.	.	.	12
Cc1nc2c(sc3nc4c(cc32)COC(C)(C)C4)c(=O)n1CC(=O)NCc1ccco1	131*	111	-10	-34	2.5	5
COc1ccc(OC)c(Cc2nnc(CCC(=O)N3CCCCC3)o2)c1	132*	113	-12	-37	1.9	19
